# Measurements as given in ChEMBL document CHEMBL1926614, “Substituted thiazoles V. synthesis and antitumor activity of novel thiazolo[2,3-b]quinazoline and pyrido[4,3-d]thiazolo[3,2-a]pyrimidine analogues” (2012).
# Experiments:
# Format in all cases: functional
# SNB-19 = assay: Growth inhibition of human SNB19 cells at 10 uM after 48 hrs by coulter counting; conditions: SNB-19, 48 h, read-out: GI
# Method in brief: (§1)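 Single-dose primary screen across the full NCI 60-cell-line panel. Stocks were made in DMSO and diluted in PBS to a final DMSO below 1%. Cultures at 6 × 10⁴ cells/ml were run in duplicate wells alongside PBS/DMSO vehicle controls at 37 °C in humidified 5% CO₂. Data were expressed as percent growth of treated cells.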
# ACHN = assay: Growth inhibition of human ACHN cells at 10 uM after 48 hrs by coulter counting; conditions: read-out: GI; method in brief: as §1
# NCI-H226 = assay: Growth inhibition of human NCI-H226 cells at 10 uM after 48 hrs by coulter counting; conditions: NCI-H226, 48 h, read-out: GI; method in brief: as §1
# [1] = Growth inhibition of human NCI-322M cells at 10 uM after 48 hrs by coulter counting; conditions: read-out: GI; method in brief: as §1
# LOX IMVI = assay: Growth inhibition of human LOXIMVI cells at 10 uM after 48 hrs by coulter counting; conditions: read-out: GI; method in brief: as §1
# HCT-116 = assay: Growth inhibition of human HCT116 cells at 10 uM after 48 hrs by coulter counting; conditions: HCT-116, 48 h, read-out: GI; method in brief: as §1
# UACC-257 = assay: Growth inhibition of human UACC257 cells at 10 uM after 48 hrs by coulter counting; conditions: UACC-257, 48 h, read-out: GI
# Method in brief: (§2)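 Single-dose screen in the NCI 60 human tumor cell line panel (nine subpanels). Compounds dissolved in DMSO and diluted in phosphate buffered saline, keeping final DMSO below 1%. Added in duplicate wells to cells at 6 × 10⁴ cells/ml. Controls held PBS and DMSO at matching dilutions. Incubated at 37 °C, humidified, 5% CO₂. Reported as percent growth of treated cells.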
# HCC 2998 = assay: Growth inhibition of human HCC2998 cells at 10 uM after 48 hrs by coulter counting; conditions: HCC 2998, 48 h, read-out: GI; method in brief: as §1
# SNB-75 = assay: Growth inhibition of human SNB75 cells at 10 uM after 48 hrs by coulter counting; conditions: SNB-75, 48 h, read-out: GI; method in brief: as §1
# M14 = assay: Growth inhibition of human M14 cells at 10 uM after 48 hrs by coulter counting; conditions: M14, 48 h, read-out: GI; method in brief: as §1
# RPMI-8226 = assay: Growth inhibition of human RPMI8226 cells at 10 uM after 48 hrs by coulter counting; conditions: RPMI-8226, 48 h, read-out: GI; method in brief: as §1
# SK-MEL-5 = assay: Growth inhibition of human SK-MEL-5 cells at 10 uM after 48 hrs by coulter counting; conditions: SK-MEL-5, 48 h, read-out: GI; method in brief: as §1
# CAKI-1 = assay: Growth inhibition of human Caki1 cells at 10 uM after 48 hrs by coulter counting; conditions: CAKI-1, 48 h, read-out: GI; method in brief: as §1
# MOLT-4 = assay: Growth inhibition of human MOLT4 cells at 10 uM after 48 hrs by coulter counting; conditions: MOLT-4, 48 h, read-out: GI; method in brief: as §1
# A498 = assay: Growth inhibition of human A498 cells at 10 uM after 48 hrs by coulter counting; conditions: A498, 48 h, read-out: GI; method in brief: as §1
# HOP-62 = assay: Growth inhibition of human HOP62 cells at 10 uM after 48 hrs by coulter counting; conditions: HOP-62, 48 h, read-out: GI; method in brief: as §1
# SF-539 = assay: Growth inhibition of human SF539 cells at 10 uM after 48 hrs by coulter counting; conditions: SF-539, 48 h, read-out: GI; method in brief: as §1
# EKVX = assay: Growth inhibition of human EKVX cells at 10 uM after 48 hrs by coulter counting; conditions: read-out: GI; method in brief: as §1
# UACC-62 = assay: Growth inhibition of human UACC62 cells at 10 uM after 48 hrs by coulter counting; conditions: UACC-62, 48 h, read-out: GI; method in brief: as §2
# U-251 = assay: Growth inhibition of human U251 cells at 10 uM after 48 hrs by coulter counting; conditions: U-251, 48 h, read-out: GI; method in brief: as §2
# DU-145 = assay: Growth inhibition of human DU145 cells at 10 uM after 48 hrs by coulter counting; conditions: DU-145, 48 h, read-out: GI; method in brief: as §1
# BT-549 = assay: Growth inhibition of human BT549 cells at 10 uM after 48 hrs by coulter counting; conditions: BT-549, 48 h, read-out: GI; method in brief: as §1
# SK-MEL-2 = assay: Growth inhibition of human SK-MEL-2 cells at 10 uM after 48 hrs by coulter counting; conditions: SK-MEL-2, 48 h, read-out: GI; method in brief: as §1
# MDA-MB-435 = assay: Growth inhibition of human MDA-MB-435 cells at 10 uM after 48 hrs by coulter counting; conditions: MDA-MB-435, 48 h, read-out: GI; method in brief: as §1
# SK-MEL-28 = assay: Growth inhibition of human SK-MEL-28 cells at 10 uM after 48 hrs by coulter counting; conditions: SK-MEL-28, 48 h, read-out: GI; method in brief: as §1
# OVCAR-4 = assay: Growth inhibition of human OVCAR4 cells at 10 uM after 48 hrs by coulter counting; conditions: OVCAR-4, 48 h, read-out: GI; method in brief: as §1
# T47D = assay: Growth inhibition of human T47D cells at 10 uM after 48 hrs by coulter counting; conditions: read-out: GI; method in brief: as §2
# IGROV-1 = assay: Growth inhibition of human IGROV1 cells at 10 uM after 48 hrs by coulter counting; conditions: IGROV-1, 48 h, read-out: GI; method in brief: as §1
# NCI-H23 = assay: Growth inhibition of human NCI-H23 cells at 10 uM after 48 hrs by coulter counting; conditions: NCI-H23, 48 h, read-out: GI; method in brief: as §1
# NCI-H522 = assay: Growth inhibition of human NCI-H522 cells at 10 uM after 48 hrs by coulter counting; conditions: NCI-H522, 48 h, read-out: GI; method in brief: as §1
# KM12 = assay: Growth inhibition of human KM12 cells at 10 uM after 48 hrs by coulter counting; conditions: KM12, 48 h, read-out: GI; method in brief: as §1
# NCI-H460 = assay: Growth inhibition of human NCI-H460 cells at 10 uM after 48 hrs by coulter counting; conditions: NCI-H460, 48 h, read-out: GI; method in brief: as §1
# MCF7 = assay: Growth inhibition of human MCF7 cells at 10 uM after 48 hrs by coulter counting; conditions: MCF7, 48 h, read-out: GI; method in brief: as §1
# SF-268 = assay: Growth inhibition of human SF268 cells at 10 uM after 48 hrs by coulter counting; conditions: SF-268, 48 h, read-out: GI; method in brief: as §1
# HT-29 = assay: Growth inhibition of human HT-29 cells at 10 uM after 48 hrs by coulter counting; conditions: HT-29, 48 h, read-out: GI; method in brief: as §1
# NCI/ADR-RES = assay: Growth inhibition of human NCI/ADR-RES cells at 10 uM after 48 hrs by coulter counting; conditions: read-out: GI; method in brief: as §1
# SF-295 = assay: Growth inhibition of human SF295 cells at 10 uM after 48 hrs by coulter counting; conditions: SF-295, 48 h, read-out: GI; method in brief: as §1
# UO-31 = assay: Growth inhibition of human UO31 cells at 10 uM after 48 hrs by coulter counting; conditions: UO-31, 48 h, read-out: GI; method in brief: as §2
# HL-60(TB) = assay: Growth inhibition of human HL-60(TB) cells at 10 uM after 48 hrs by coulter counting; conditions: HL-60, 48 h, read-out: GI
# Method in brief: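 Test compound was dissolved in DMSO and diluted in phosphate-buffered saline to a final DMSO level below 1%. Dilutions were plated in duplicate with cell culture at 6 × 10⁴ cells/ml. Vehicle controls held PBS and DMSO at matching dilutions. Incubation was at 37 °C, humidified, under 5% CO₂. Data were reported as percent growth of treated cells.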
# K562 = assay: Growth inhibition of human K562 cells at 10 uM after 48 hrs by coulter counting; conditions: K562, 48 h, read-out: GI; method in brief: as §1
# CCRF-CEM = assay: Growth inhibition of human CCRF-CEM cells at 10 uM after 48 hrs by coulter counting; conditions: read-out: GI; method in brief: as §1
# A549 = assay: Growth inhibition of human A549 cells at 10 uM after 48 hrs by coulter counting; conditions: A549, 48 h, read-out: GI; method in brief: as §1
smiles,measurement,setting,value
C1=CN2C(=NC3=C(CCC/C3=C\c3cccs3)C2c2cccs2)S1 (configuration not stated),inhibition of growth at 10 µM,SNB-19,> 10%
same,inhibition of growth at 10 µM,ACHN,> 10%
same,inhibition of growth at 10 µM,NCI-H226,> 10%
same,inhibition of growth at 10 µM,[1],> 10%
same,inhibition of growth at 10 µM,LOX IMVI,13%
same,inhibition of growth at 10 µM,HCT-116,> 10%
same,inhibition of growth at 10 µM,UACC-257,> 10%
same,inhibition of growth at 10 µM,HCC 2998,> 10%
same,inhibition of growth at 10 µM,SNB-75,10.4%
same,inhibition of growth at 10 µM,M14,> 10%
same,inhibition of growth at 10 µM,RPMI-8226,> 10%
same,inhibition of growth at 10 µM,SK-MEL-5,> 10%
same,inhibition of growth at 10 µM,CAKI-1,> 10%
same,inhibition of growth at 10 µM,MOLT-4,> 10%
same,inhibition of growth at 10 µM,A498,> 10%
same,inhibition of growth at 10 µM,HOP-62,> 10%
same,inhibition of growth at 10 µM,SF-539,> 10%
same,inhibition of growth at 10 µM,EKVX,> 10%
same,inhibition of growth at 10 µM,UACC-62,> 10%
same,inhibition of growth at 10 µM,U-251,> 10%
same,inhibition of growth at 10 µM,DU-145,> 10%
same,inhibition of growth at 10 µM,BT-549,> 10%
same,inhibition of growth at 10 µM,SK-MEL-2,> 10%
same,inhibition of growth at 10 µM,MDA-MB-435,> 10%
same,inhibition of growth at 10 µM,SK-MEL-28,> 10%
same,inhibition of growth at 10 µM,OVCAR-4,> 10%
same,inhibition of growth at 10 µM,T47D,> 10%
same,inhibition of growth at 10 µM,IGROV-1,> 10%
same,inhibition of growth at 10 µM,NCI-H23,> 10%
same,inhibition of growth at 10 µM,NCI-H522,> 10%
same,inhibition of growth at 10 µM,KM12,> 10%
same,inhibition of growth at 10 µM,NCI-H460,> 10%
same,inhibition of growth at 10 µM,MCF7,> 10%
same,inhibition of growth at 10 µM,SF-268,> 10%
same,inhibition of growth at 10 µM,HT-29,> 10%
same,inhibition of growth at 10 µM,NCI/ADR-RES,> 10%
same,inhibition of growth at 10 µM,SF-295,> 10%
same,inhibition of growth at 10 µM,UO-31,28.7%
same,inhibition of growth at 10 µM,HL-60(TB),> 10%
same,inhibition of growth at 10 µM,K562,> 10%
same,inhibition of growth at 10 µM,CCRF-CEM,> 10%
same,inhibition of growth at 10 µM,A549,> 10%
